Screening results as filed in PubChem BioAssay.
The sample as a whole holds a higher share of hits than the screen did.
ALR H2O2 inh – inhibitors of human ALR sulfhydryl oxidase, primary screen, biochemical, H2O2 detection, HRP-luminol luminescence, single point; FAD-linked sulfhydryl oxidase ALR (Homo sapiens), P55789; purified ALR, DTT oxidation; inhibition, % (test concentration not listed); actives 3.8% (n = 290,000);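 active = mean replicate inhibition above about 79%, with every replicate also reaching it, limit read from the data; inconclusive = only one of the two criteria met; inactive = mean below limit and not every replicate reaching it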
Target sequence (P55789 whole entry, looked up): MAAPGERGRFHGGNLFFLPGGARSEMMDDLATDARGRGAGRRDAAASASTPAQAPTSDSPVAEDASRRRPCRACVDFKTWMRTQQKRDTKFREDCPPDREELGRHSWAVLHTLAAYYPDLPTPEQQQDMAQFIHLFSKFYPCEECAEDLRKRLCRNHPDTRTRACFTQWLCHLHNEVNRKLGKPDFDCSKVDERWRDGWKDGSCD
T cell HTS – modulators of CD8 T cell-vesicle binding, primary screen, mouse 2C CD8+ T cells, flow cytometry; 2C CD8+ T cell-vesicle binding; active compounds read low; response (vesicle binding), % at 7 µM; actives 0.068% (n = 330,000);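 active = response, share of CD8 T cells binding vesicles, and their 90th percentile fluorescence all below set limits, cut at about 80% in these data, passing the limit was not always enough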;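 note: values below 100% mean blocked vesicle binding to the CD8+ T cells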
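System: murine 2C transgenic CD8+ T lymphocytes; also added: QL9-loaded Drosophila micro-vesicles; times: binding 1.5 h at 37 °C; measured by: flow cytometry, PE anti-B7-1 (FL2) versus Alexa647 anti-CD8 (FL8), PFA-fixed; control set: Peptide-free naked vesicles (low) and QL9 vesicles with 0.7% DMSO vehicle (high)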
N-glyco inh – increase of ERlucT glycosylation luciferase signal, primary screen, N-linked glycosylation inhibitor project, D54 ERlucT cells, luminescence, set 2 | D54 ERlucT glycosylation luciferase reporter, 24 h; percent of 100 nM tunicamycin response | reporter increase, % at 12.5 µM | actives 0.23% (n = 360,000) | AID 588692, 2011;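 active = mean luciferase reporter signal, scaled so untreated is 0 and the glycosylation-blocking control 100, at or above a set limit in every replicate; inconclusive = mean reaches the limit but not every replicate does; inactive = mean below the limit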;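 note: luciferase carries N-glycosylation sites so blocking glycosylation raises the light; 0% = median of neutral control wells and 100% = median of 100 nM tunicamycin wells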
* hit, by the source's call.

For COc1ccc(OCCN2CCC(C(=O)NC(c3ccsc3)c3ccccc3C)CC2)cc1 (stereo not drawn) the results were N-glyco inh 1.
For O=C(Cn1c(=O)oc2cc(S(=O)(=O)N3CCc4ccccc43)ccc21)N1CCCCC1 the results were ALR H2O2 inh 88*, T cell HTS 494 and N-glyco inh -2.
For Oc1ccc2ccccc2c1CN1CCCC1 the results were ALR H2O2 inh 8, T cell HTS 116 and N-glyco inh -1.
`Cc1ccc(NC(=O)CSc2nc(=O)n(CCCN3CCOCC3)c3c2CCCC3)cc1` gave ALR H2O2 inh 98*, T cell HTS 382 and N-glyco inh -3.
CCOc1ccc(NC(=O)C(C)Sc2nnnn2C)cc1 (stereo not drawn) was read as ALR H2O2 inh 0, T cell HTS 302 and N-glyco inh 3.
Screening Cc1ccc(S(=O)(=O)NNC(=O)c2ccc3ccccc3n2)cc1 returned ALR H2O2 inh 88*, T cell HTS 193 and N-glyco inh 0.
`CCN(CC)c1ccc(NC(=O)CSc2ccsc2[N+](=O)[O-])c(C)c1` gave ALR H2O2 inh 93*, T cell HTS 269 and N-glyco inh 13.
Screening COc1ccc(/C=N/NC(=O)CCn2cnc(-c3ccccc3)c2-c2ccccc2)cc1 returned ALR H2O2 inh -6, T cell HTS 162 and N-glyco inh 4.
Screening COc1ccccc1N1CCN(/N=C(\C)c2ccccc2O)CC1 returned ALR H2O2 inh 1, T cell HTS 225 and N-glyco inh 3.
`Nc1ccc(NS(=O)(=O)c2ccccc2)cc1` gave ALR H2O2 inh 100*, T cell HTS 119 and N-glyco inh 2.
For COc1ccc(-c2nc(CSCC(=O)NCCCN3CCCC3=O)c(C)o2)cc1 the results were ALR H2O2 inh 96*, T cell HTS 370 and N-glyco inh -2.
For COc1cc(-c2csc(CCn3nc(C)cc3C)n2)cc(OC)c1OC the results were ALR H2O2 inh 99*, T cell HTS 268 and N-glyco inh 1.
Screening CCc1c(O)nc(SCC(=O)Nc2ccc(Br)cc2)n(-c2ccc(C)cc2)c1=O returned ALR H2O2 inh 96*, T cell HTS 75 and N-glyco inh -1.
O=C1NCC(Nc2ccccc2Cl)C(=O)N1 (stereo not drawn) was read as N-glyco inh 1.
Nn1c(Cc2ccc(F)cc2)n[nH]c1=S was read as ALR H2O2 inh 60, T cell HTS inactive and N-glyco inh 1.
`O=c1cc(-c2ccccc2)oc2cc(O)c(O)c(O)c12` gave T cell HTS 813 and N-glyco inh -9.
For CCOC(=O)C1CCN(Cc2oc(CO)cc(=O)c2O)CC1 the results were ALR H2O2 inh 91*, T cell HTS 169 and N-glyco inh 4.
Cc1nc(N)[nH]c(=O)c1CCCNc1ccc(CCCCC2(CCl)OCCO2)cc1 was read as N-glyco inh -1.
`CS(=O)(=O)c1ccc(Sc2nc3ccccc3s2)c([N+](=O)[O-])c1` gave ALR H2O2 inh 3, T cell HTS 162 and N-glyco inh 40*.
`CC[C@@]12C(=O)N(c3ccc(C)cc3)C(=O)N1[C@H](c1ccc(Br)cc1)[C@@H]1C(=O)N(C(C)(C)C)C(=O)[C@@H]12` gave ALR H2O2 inh -9, T cell HTS 550 and N-glyco inh -2.
Screening CCSc1ccc([C@@H]2[C@H]3C(=O)N(CC)C(=O)[C@H]3[C@]3(C(=O)OC)CCCCN23)cc1OC returned ALR H2O2 inh -8, T cell HTS 279 and N-glyco inh 0.
Screening Cc1cc(Cl)ccc1NC(=O)CSc1n[nH]c(N)n1 returned ALR H2O2 inh -14, T cell HTS 257 and N-glyco inh 2.
Cc1cccc(C)c1Nc1c(-c2ccc(N3CCOCC3)cc2)nc2ncccn12 was read as T cell HTS 236 and N-glyco inh 0.
`CCN(C(=O)c1cc2c(=O)[nH]c3ccc(C)cc3c2s1)c1ccc(F)cc1` gave ALR H2O2 inh -2, T cell HTS 324 and N-glyco inh 3.
Screening Cc1sc2ncn(CC(=O)NCC(=O)N3CCN(c4ccc(F)cc4)CC3)c(=O)c2c1C returned ALR H2O2 inh -3, T cell HTS 122 and N-glyco inh 2.
Screening O=c1[nH][nH]c(=O)c2nc(Nc3ccccc3)ncc12 returned N-glyco inh 2.
Screening Cc1cc(C)cc(NC(=O)[C@@H](NC(=O)c2ccco2)C(C)C)c1 returned ALR H2O2 inh -7, T cell HTS 350 and N-glyco inh 2.
For O=C(CCn1cnnn1)N1CCCC(Nc2ccc(F)c(F)c2)C1 (stereo not drawn) the results were ALR H2O2 inh 11, T cell HTS 510 and N-glyco inh 1.
For CCOC(=O)/C(=C\C=C1/Sc2ccccc2N1CC)C(C)=O the results were ALR H2O2 inh 66, T cell HTS 728 and N-glyco inh -6.
Screening CC(=O)c1ccc(NC(=O)CSC2=NS(=O)(=O)c3cc(Cl)ccc3N2)cc1 returned T cell HTS 242 and N-glyco inh 0.
CC(=O)Nc1ccc(NC(=O)CSc2nnc(-c3ccco3)o2)cc1 was read as ALR H2O2 inh 39, T cell HTS 195 and N-glyco inh 1.
`COc1ccc(-c2cc(=O)c3ccc(O)cc3o2)cc1` gave N-glyco inh -1.
For Cc1ccc(C)c(OCCC(=O)OCC(=O)Nc2cc(S(=O)(=O)N3CCCCC3)ccc2C)c1 the results were ALR H2O2 inh -5, T cell HTS 163 and N-glyco inh 2.
For CCCC(NCC(=O)Nc1cc(S(=O)(=O)N2CCOCC2)ccc1OC)c1ccccc1 (stereo not drawn) the results were T cell HTS 502 and N-glyco inh 1.
For COc1cc(/C=N\NC(=O)c2ccc(-c3ccccc3)cc2)cc(OC)c1OC(C)=O the results were ALR H2O2 inh -2, T cell HTS 346 and N-glyco inh 11.
`Cc1cccc(CSC2=NCCN2C(=O)c2ccco2)c1` gave ALR H2O2 inh 96*, T cell HTS 228 and N-glyco inh 0.
For CCOc1ccc(-c2cccc(NS(=O)(=O)c3cccc([N+](=O)[O-])c3)c2)nn1 the results were N-glyco inh -1.
COc1ccc(S(=O)(=O)N2CCC(C(N)=O)(N3CCCCC3)CC2)cc1OC was read as ALR H2O2 inh -4, T cell HTS 194 and N-glyco inh -3.
`CCOc1ccc(-c2nc(CSCC(=O)NCCCN3CCCC3=O)c(C)o2)cc1` gave ALR H2O2 inh 99*, T cell HTS 364 and N-glyco inh 0.
`Cc1cccnc1NC(=O)C1CCN(S(=O)(=O)c2ccc3c(c2)CCC(=O)N3)CC1` gave ALR H2O2 inh 90*, T cell HTS 474 and N-glyco inh 0.
For O=C(OCc1ccccc1Cl)C1CC(=O)N(Cc2ccco2)C1 (stereo not drawn) the results were ALR H2O2 inh 3, T cell HTS 882 and N-glyco inh 1.
